According to ChEMBL document CHEMBL1146071, “2,4-diaminopyrimidine derivatives as potent growth hormone secretagogue receptor antagonists” (J Med Chem, 2006):
pIC50: −log10 of the molar value.

Legend:
[1] = target: T1, Growth hormone secretagogue receptor type 1 (Homo sapiens, UniProt Q92847); test: Displacement of [125I]ghrelin from human GHS receptor expressed in CHOK cells; format: cell-based
Outline: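 Membranes from CHO-K cells expressing human ghrelin receptor, prepared by sonication and a 60000g spin. Filtered onto PEI-soaked GF/C, washed cold, scintillation counted; percent inhibition, sigmoidal fit for IC50.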

[2] = target: T1, Growth hormone secretagogue receptor type 1; test: Antagonist activity at human GHS receptor by inhibition of ghrelin-induced intracellular calcium flux in CHOK cells; format: functional, cell-based
Outline: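 CHO-K cells stably expressing human GHS-R, grown in Ultra-CHO medium with 1% dialyzed FCS and 400 µg/mL G418, plated to confluency overnight. Loaded with Fluo-4 AM plus probenecid for 1-3 h in the dark at RT, then washed. On FLIPR (ex 488/em 520 nm), compound added first and read 3 min, then ghrelin added and read another 3 min. Duplicate or triplicate wells; sigmoidal fit for IC50.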

[3] = AUC in Sprague-Dawley rat at 5 mg/kg, iv; format: ADME, organism-based, Plasma; design: dose 5 mg/kg, route intravenous; settings: Sprague-Dawley, plasma
Outline: (§1)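 Rats dosed at 5 mg/kg: iv for AUC (µg·h/mL), clearance (L/h·kg) and Cmax (µg/mL); oral for bioavailability unless stated otherwise. Brain (µg/g) and plasma levels taken at 1 and 8 h. Mean of n = 3.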

[4] = Plasma clearance in Sprague-Dawley rat at 5 mg/kg, iv; format: ADME, organism-based; design: dose 5 mg/kg, route intravenous; outline: as §1
[5] = Half life in Sprague-Dawley rat at 5 mg/kg; format: ADME, organism-based; design: dose 5 mg/kg; settings: in vivo; outline: as §1
[6] = Cmax in Sprague-Dawley rat at 5 mg/kg, iv; format: ADME, organism-based; design: dose 5 mg/kg, route intravenous; settings: in vivo; outline: as §1
[7] = Oral bioavailability in Sprague-Dawley rat at 5 mg/kg; format: ADME, organism-based; settings: in vivo; outline: as §1
[8] = Concentration in Sprague-Dawley rat brain at 5 mg/kg after 1 hr; format: ADME, organism-based; design: dose 5 mg/kg; settings: read-out: Ct; outline: as §1
[9] = Plasma concentration in Sprague-Dawley rat at 5 mg/kg after 1 hr; format: ADME, organism-based; design: dose 5 mg/kg; outline: as §1
[10] = Concentration in Sprague-Dawley rat brain at 30 mg/kg, ip after 1 hr; format: ADME, organism-based; design: dose 30 mg/kg, route intraperitoneal; settings: read-out: Ct
Outline: (§2)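 Rats given 30 mg/kg ip. Brain (µg/g) and plasma levels measured at 1 and 8 h after dosing.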

[11] = Concentration in Sprague-Dawley rat brain at 30 mg/kg, ip after 8 hrs; format: ADME, organism-based; design: dose 30 mg/kg, route intraperitoneal; settings: read-out: Ct; outline: as §2
[12] = Plasma concentration in Sprague-Dawley rat at 30 mg/kg, ip after 1 hr; format: ADME, organism-based; design: dose 30 mg/kg, route intraperitoneal; outline: as §2
[13] = Plasma concentration in Sprague-Dawley rat at 30 mg/kg, ip after 8 hrs; format: ADME, organism-based; design: dose 30 mg/kg, route intraperitoneal; outline: as §2
[14] = Concentration in Sprague-Dawley rat brain at 5 mg/kg after 8 hrs; format: ADME, organism-based; design: dose 5 mg/kg; settings: read-out: Ct; outline: as §1
[15] = Plasma concentration in Sprague-Dawley rat at 5 mg/kg after 8 hrs; format: ADME, organism-based; design: dose 5 mg/kg; outline: as §1

T1 sequence (Q92847 whole entry): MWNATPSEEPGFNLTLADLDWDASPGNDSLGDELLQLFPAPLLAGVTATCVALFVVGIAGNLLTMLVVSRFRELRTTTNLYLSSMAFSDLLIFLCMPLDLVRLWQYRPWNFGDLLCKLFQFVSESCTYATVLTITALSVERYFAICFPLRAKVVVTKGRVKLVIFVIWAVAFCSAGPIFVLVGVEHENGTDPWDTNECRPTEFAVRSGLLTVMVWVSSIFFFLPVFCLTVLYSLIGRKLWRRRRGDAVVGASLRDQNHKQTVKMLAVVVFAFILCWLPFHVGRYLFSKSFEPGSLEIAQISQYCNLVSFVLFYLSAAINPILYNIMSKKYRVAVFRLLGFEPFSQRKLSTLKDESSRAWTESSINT

N#Cc1ccc(CNc2ccc(-c3c(N)nc(N)nc3COCc3ccccc3)cc2)cc1
pIC50 [1]: 8.55
pIC50 [2]: 7.72

Nc1nc(N)c(-c2ccc(NCc3ccnc(Cl)c3)cc2)c(COCc2ccccc2)n1
pIC50 [1]: 8.82
pIC50 [2]: 8.44

Nc1nc(N)c(-c2ccc(NCc3csc(Cl)c3)cc2)c(COCc2ccccc2)n1
pIC50 [1]: 8.20
pIC50 [2]: 6.77

CCc1nc(N)nc(N)c1-c1ccc(CNc2ccc(S(C)(=O)=O)cc2)cc1
pIC50 [1]: 8.01
pIC50 [2]: 6.92

CCc1nc(N)nc(N)c1-c1ccc(N(C)Cc2ccc(S(C)(=O)=O)cc2)cc1
pIC50 [1]: 8.43
pIC50 [2]: 7.49
AUC [3]: 2700 ng·h/mL
clearance [4]: 16.5 mL/min/kg
half-life [5]: 3.8 h
Cmax [6]: 430 ng/mL
bioavailability [7]: 53%
concentration at 1 h [8]: 40 ng/g
concentration at 1 h [9]: 1280 ng/mL

N#Cc1ccc(COc2ccc(-c3c(N)nc(N)nc3COCc3ccccc3)cc2)cc1
pIC50 [1]: 7.08
pIC50 [2]: 5.44

CCc1nc(N)nc(N)c1-c1ccc(CNc2ccc([N+](=O)[O-])cc2)cc1
pIC50 [1]: 8.04
pIC50 [2]: 6.72

Nc1nc(N)c(-c2ccc(NCc3ccc(Cl)cc3)cc2)c(CCc2ccccc2)n1
pIC50 [1]: 5.50
pIC50 [2]: 5.47
concentration at 1 h [10]: 1340 ng/g
concentration at 8 h [11]: 400 ng/g
concentration at 1 h [12]: 800 ng/mL
concentration at 8 h [13]: 90 ng/mL

CCc1nc(N)nc(N)c1-c1ccc(NCc2ccc(S(C)(=O)=O)cc2)c(Cl)c1
pIC50 [1]: 8.38
pIC50 [2]: 7.96
AUC [3]: 2700 ng·h/mL
clearance [4]: 26.7 mL/min/kg
half-life [5]: 8.7 h
Cmax [6]: 160 ng/mL
bioavailability [7]: 78%
concentration at 1 h [8]: 30 ng/g
concentration at 1 h [9]: 1040 ng/mL

Nc1nc(N)c(-c2ccc(NCc3cc(F)c(S(=O)(=O)C(F)(F)F)c(F)c3)cc2)c(COCc2ccccc2)n1
pIC50 [1]: 9.00
pIC50 [2]: 7.07

CCc1nc(N)nc(N)c1-c1ccc(NCc2ccc(C#N)cc2)cc1
pIC50 [1]: 6.80
pIC50 [2]: 6.11

CCc1nc(N)nc(N)c1-c1ccc(NCc2ccc(C(C)=O)cc2)cc1
pIC50 [1]: 7.24
pIC50 [2]: 6.96
AUC [3]: 680 ng·h/mL
clearance [4]: 61.7 mL/min/kg
half-life [5]: 2.4 h
Cmax [6]: 140 ng/mL
bioavailability [7]: 51%
concentration at 1 h [8]: 420 ng/g
concentration at 1 h [9]: 120 ng/mL

CCc1nc(N)nc(N)c1-c1ccc(NCc2ccc(Cl)cc2)cc1
pIC50 [1]: 6.51
pIC50 [2]: 5.86
AUC [3]: 2200 ng·h/mL
clearance [4]: 30 mL/min/kg
half-life [5]: 5.2 h
Cmax [6]: 170 ng/mL
bioavailability [7]: 76%
concentration at 1 h [8]: 2740 ng/g
concentration at 8 h [14]: 600 ng/g
concentration at 1 h [9]: 250 ng/mL
concentration at 8 h [15]: 110 ng/mL

CCc1nc(N)nc(N)c1-c1ccc(NCc2ccc([N+](=O)[O-])cc2)cc1
pIC50 [1]: 7.96
pIC50 [2]: 7.64
AUC [3]: 1600 ng·h/mL
clearance [4]: 43.3 mL/min/kg
half-life [5]: 5.5 h
Cmax [6]: 140 ng/mL
bioavailability [7]: 68%
concentration at 1 h [8]: 530 ng/g
concentration at 1 h [9]: 270 ng/mL

CC(C)(C)CNc1ccc(-c2c(N)nc(N)nc2COCc2ccccc2)cc1
pIC50 [1]: 7.17
pIC50 [2]: 6.15

CCc1nc(N)nc(N)c1-c1ccc(NCc2ccc(C(C)O)cc2)cc1 (configuration not stated)
pIC50 [1]: 7.89
pIC50 [2]: 6.96

Nc1nc(N)c(-c2ccc(NCc3cnc4ccccc4c3)cc2)c(COCc2ccccc2)n1
pIC50 [1]: 6.89
pIC50 [2]: 6.11

CCc1nc(N)nc(N)c1-c1ccc(NCc2csc(Cl)c2)cc1
pIC50 [1]: 6.54
pIC50 [2]: 6.10
